We go through 19 molecules from ChEMBL document CHEMBL2417390 (J Med Chem, 2013).

As usually defined, the IC50 is the concentration that inhibits the measured activity by half.

Experiment [1] deals with T1, Aromatase (Homo sapiens, UniProt P11511).
T1 sequence (P11511 whole entry): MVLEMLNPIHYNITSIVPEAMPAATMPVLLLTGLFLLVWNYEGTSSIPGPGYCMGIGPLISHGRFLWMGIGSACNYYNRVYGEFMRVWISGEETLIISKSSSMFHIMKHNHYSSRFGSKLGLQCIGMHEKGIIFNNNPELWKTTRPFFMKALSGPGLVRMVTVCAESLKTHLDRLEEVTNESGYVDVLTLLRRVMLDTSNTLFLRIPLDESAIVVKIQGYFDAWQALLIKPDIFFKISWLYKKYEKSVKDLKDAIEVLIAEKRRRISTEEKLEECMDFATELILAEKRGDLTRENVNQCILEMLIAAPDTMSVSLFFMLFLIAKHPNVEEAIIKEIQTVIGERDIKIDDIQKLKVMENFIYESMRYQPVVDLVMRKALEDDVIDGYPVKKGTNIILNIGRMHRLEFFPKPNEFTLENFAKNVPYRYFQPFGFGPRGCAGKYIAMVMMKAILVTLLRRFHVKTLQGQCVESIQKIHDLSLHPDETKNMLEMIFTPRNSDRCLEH
The experiment in a line: Inhibition of CYP19 in human placental microsomes using [1beta-3H]androstenedione as substrate by 3H2O-method. Details: species or system Placenta. Put shortly: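 Human placental microsomes as the aromatase source. Product formation was read by the 3H2O release method with [1β-3H]androstenedione at 500 nM as substrate.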

The target in experiment [2] is Cytochrome P450 3A4 (Homo sapiens, UniProt P08684). Briefly: Inhibition of recombinant CYP3A4 (unknown origin) expressed in baculovirus-infected insect microsomes. Type of experiment: ADME, Microsome. Put shortly:
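Recombinant CYP3A4 in baculovirus-infected insect microsomes (Supersomes), assayed following the supplier's protocol.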

For experiment [3], the species on record is Homo sapiens. The experiment in a line: Selectivity factor, ratio of IC50 for human CYP11B1 to IC50 for human CYP11B2.
The target in experiment [4] is T2, Cytochrome P450 11B1, mitochondrial (Homo sapiens, UniProt P15538).
T2 sequence (P15538 whole entry): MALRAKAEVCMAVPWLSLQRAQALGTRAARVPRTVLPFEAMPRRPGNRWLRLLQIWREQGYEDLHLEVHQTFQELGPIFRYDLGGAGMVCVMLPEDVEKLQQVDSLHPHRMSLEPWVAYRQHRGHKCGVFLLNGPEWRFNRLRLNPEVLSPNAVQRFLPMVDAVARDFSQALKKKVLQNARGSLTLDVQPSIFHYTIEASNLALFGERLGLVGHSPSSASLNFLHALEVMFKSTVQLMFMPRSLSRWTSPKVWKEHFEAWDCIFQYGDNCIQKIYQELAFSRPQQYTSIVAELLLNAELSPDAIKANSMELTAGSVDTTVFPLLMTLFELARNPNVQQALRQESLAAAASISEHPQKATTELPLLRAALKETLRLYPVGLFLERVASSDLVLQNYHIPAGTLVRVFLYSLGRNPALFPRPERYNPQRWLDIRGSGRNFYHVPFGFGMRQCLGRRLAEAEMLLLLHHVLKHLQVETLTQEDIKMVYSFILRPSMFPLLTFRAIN
Briefly: Inhibition of human CYP11B1 expressed in hamster V79MZh cells using [1,2-3H]-11-deoxycorticosterone as substrate. Type of experiment: cell-based.

The target in experiment [5] is T3, Cytochrome P450 11B2, mitochondrial (Homo sapiens, UniProt P19099).
T3 sequence (P19099 whole entry): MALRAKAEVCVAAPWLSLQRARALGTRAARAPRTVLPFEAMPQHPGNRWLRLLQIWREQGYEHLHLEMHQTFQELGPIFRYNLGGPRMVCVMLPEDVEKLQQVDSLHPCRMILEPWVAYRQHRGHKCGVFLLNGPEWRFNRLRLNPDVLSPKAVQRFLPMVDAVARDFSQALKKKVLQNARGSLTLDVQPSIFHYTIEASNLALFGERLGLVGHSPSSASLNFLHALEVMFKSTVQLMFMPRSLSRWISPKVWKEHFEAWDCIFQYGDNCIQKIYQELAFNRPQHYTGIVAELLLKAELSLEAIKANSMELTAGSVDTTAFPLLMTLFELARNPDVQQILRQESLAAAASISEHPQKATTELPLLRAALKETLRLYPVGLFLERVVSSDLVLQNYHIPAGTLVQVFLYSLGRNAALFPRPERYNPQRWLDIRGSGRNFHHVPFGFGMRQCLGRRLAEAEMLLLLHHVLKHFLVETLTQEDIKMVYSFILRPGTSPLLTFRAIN
Briefly: Inhibition of human CYP11B2 expressed in hamster V79MZh cells using [1,2-3H]-11-deoxycorticosterone as substrate. The format is cell-based.

Experiment [6] deals with T4, Steroid 17-alpha-hydroxylase/17,20 lyase (Homo sapiens, UniProt P05093).
T4 sequence (P05093 whole entry): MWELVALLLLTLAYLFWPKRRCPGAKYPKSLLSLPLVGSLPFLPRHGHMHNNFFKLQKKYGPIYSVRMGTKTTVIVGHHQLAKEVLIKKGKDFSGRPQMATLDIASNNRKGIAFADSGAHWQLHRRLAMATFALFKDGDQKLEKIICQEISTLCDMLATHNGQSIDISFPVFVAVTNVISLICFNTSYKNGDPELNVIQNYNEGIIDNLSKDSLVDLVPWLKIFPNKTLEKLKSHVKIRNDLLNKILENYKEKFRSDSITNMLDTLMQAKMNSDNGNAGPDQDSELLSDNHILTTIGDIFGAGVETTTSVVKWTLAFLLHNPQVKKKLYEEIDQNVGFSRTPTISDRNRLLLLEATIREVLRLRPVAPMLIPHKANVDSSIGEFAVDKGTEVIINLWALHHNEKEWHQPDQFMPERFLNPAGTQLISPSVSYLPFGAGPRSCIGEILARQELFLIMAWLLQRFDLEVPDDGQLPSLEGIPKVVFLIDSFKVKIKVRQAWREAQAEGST
Briefly: Inhibition of human CYP17 expressed in Escherichia coli using 1,2[3H]-progesterone as substrate in presence of NADPH. Put shortly:
(§1)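 Human CYP17 was recombinantly expressed in E. coli. The substrate was progesterone at 25 µM, with NADPH as cofactor.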

In experiment [7] the target is T4, Steroid 17-alpha-hydroxylase/17,20 lyase. The experiment in a line: Inhibition of human CYP17 expressed in Escherichia coli using 1,2[3H]-progesterone as substrate at 2000 nM in presence of NADPH relative to control. The following applies: read-out: INH.
The target is the same in experiment [8]. The experiment in a line: Inhibition of human CYP17. In outline:
as §1

The target of experiment [9] is T3, Cytochrome P450 11B2, mitochondrial. The experiment in a line: Inhibition of human CYP11B2.

Structures are written as SMILES.

Chain of Cytochrome P450 3A4 (P08684 whole entry): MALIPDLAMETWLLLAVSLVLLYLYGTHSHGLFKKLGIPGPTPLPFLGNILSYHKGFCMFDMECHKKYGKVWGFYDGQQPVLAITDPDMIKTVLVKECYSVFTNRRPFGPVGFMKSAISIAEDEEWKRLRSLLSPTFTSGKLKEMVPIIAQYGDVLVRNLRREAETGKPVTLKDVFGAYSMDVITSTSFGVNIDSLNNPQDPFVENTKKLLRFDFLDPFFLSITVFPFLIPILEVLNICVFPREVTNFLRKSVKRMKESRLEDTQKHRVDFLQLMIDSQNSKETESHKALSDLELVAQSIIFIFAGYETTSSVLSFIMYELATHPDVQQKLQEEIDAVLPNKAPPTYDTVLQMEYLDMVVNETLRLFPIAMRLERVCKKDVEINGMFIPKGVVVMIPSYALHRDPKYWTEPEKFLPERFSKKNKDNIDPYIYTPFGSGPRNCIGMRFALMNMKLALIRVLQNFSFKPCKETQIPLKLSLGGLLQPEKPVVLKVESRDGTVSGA

Regarding `COc1cncc(-c2ccc3ccc(O)cc3c2Cl)c1`, the half-maximal inhibitory concentration (IC50) in experiment [1] was above 2000 nM; in [2], 4200 nM; in experiment [4], 245 nM; in experiment [5], 15 nM; in experiment [6], 185 nM. Moreover, in experiment [3], the Ratio IC50 came out at 16.
Consider `COc1cncc(-c2ccc3ccc(OC)cc3c2Cl)c1`, for which the IC50 in experiment [1] was above 2000 nM; in [2], above 10000 nM; in [4], 447 nM; in [5], 24 nM; in [6], 94 nM. The Ratio IC50 in experiment [3] was found to be 19.
Regarding `N#Cc1ccc(C2CCCc3cncn32)cc1` (stereo not drawn) [FADROZOLE], in experiment [7], the inhibition at 2 µM was below 5%.
On to `COc1ccc2ccc(-c3cncc4ccccc34)c(Cl)c2c1`, for which the IC50 in experiment [1] was above 2000 nM; in [2], above 10000 nM; in [4], 362 nM; in [5], 54 nM; in experiment [6] it was 294 nM. Besides, in experiment [3], the Ratio IC50 stood at 7.
For the molecule `Oc1ccc2ccc(-c3cccnc3)c(Cl)c2c1F`, the IC50 in experiment [1] is above 2000 nM; in experiment [2], above 10000 nM; in experiment [4], 224 nM; in experiment [5] it was 25 nM; in [6], 375 nM. Besides, in experiment [3], the Ratio IC50 turned out to be 9.
In turn, `c1cncc(-c2ccc3ccccc3c2)c1` came in with an IC50 in experiment [8] of 3000 nM.
For the molecule `Oc1ccc2ccc(-c3cncnc3)c(Cl)c2c1`, the IC50 in experiment [1] is above 2000 nM; in experiment [2] it was 2150 nM; in experiment [4], 2430 nM; in experiment [5] it was 22 nM; in [6], 1520 nM. In addition, the Ratio IC50 in experiment [3] was determined as 110.
Consider `COc1ccc2ccc(-c3cccnc3)c(F)c2c1`, for which the IC50 in [1] was above 2000 nM; in experiment [2], above 10000 nM; in [4] it was 1610 nM; in experiment [5], 17 nM; in [6] it was 106 nM. The Ratio IC50 in experiment [3] was found to be 95.
Take `COc1ccc2ccc(-c3cccnc3)c(Cl)c2c1F`: the IC50 is above 2000 nM in experiment [1]; 1010 nM in experiment [2]; 2930 nM in experiment [4]; 28 nM in [5]; 147 nM in [6]. Moreover, the Ratio IC50 in [3] worked out at 104.
Turning to `Oc1ccc2ccc(-c3cncc4ccccc34)c(Cl)c2c1`, the IC50 in experiment [1] was above 2000 nM; in experiment [2], 1740 nM; in experiment [4] it was 238 nM; in experiment [5] it was 66 nM; in [6] it was 1030 nM. Further, the Ratio IC50 in experiment [3] was 4.
`Oc1ccc2ccc(-c3cccnc3)c(Cl)c2c1`: the concentration for half-maximal inhibition (IC50) in [1] is above 2000 nM; in [2], 1760 nM; in [4], 235 nM; in experiment [5], 26 nM; in experiment [6], 64 nM. Moreover, in experiment [3], the Ratio IC50 was 9.
In the case of `COc1ccc2ccc(-c3cccnc3)cc2c1`, the IC50 in [8] was 721 nM; in experiment [9] it was 68 nM; in experiment [1] it was above 2000 nM.
`COc1ccc2ccc(-c3cncc(F)c3)c(Cl)c2c1`: the IC50 is above 2000 nM in experiment [1]; above 10000 nM in experiment [2]; 1410 nM in experiment [4]; 38 nM in experiment [5]; 454 nM in experiment [6]. Besides, the Ratio IC50 in experiment [3] was 37.
Consider `Oc1ccc2ccc(-c3cccnc3)c(F)c2c1`, for which the IC50 in experiment [1] was above 2000 nM; in experiment [2], 1260 nM; in experiment [4], 1160 nM; in experiment [5], 30 nM; in experiment [6] it was 523 nM. Moreover, the Ratio IC50 in [3] was 39.
Turning to `COc1ccc2ccc(-c3cccnc3)c(Cl)c2c1`, the results for the IC50 in experiment [1] and in experiment [2] were above 2000 nM and 3560 nM, respectively. Further, the Ratio IC50 in experiment [3] came to 94.
For `COc1ccc2ccc(-c3cncc(O)c3)c(Cl)c2c1`, the IC50 in experiment [1] is above 2000 nM; in [2] it was 6720 nM; in experiment [4], 7100 nM; in [5] it was 13 nM; in experiment [6], 11 nM. Further, the Ratio IC50 in experiment [3] was found to be 546.
Regarding `Oc1ccc2ccc(-c3cncc(F)c3)c(Cl)c2c1`, the IC50 was above 2000 nM in experiment [1]; 3580 nM in experiment [2]; 450 nM in experiment [4]; 33 nM in experiment [5]; 525 nM in [6]. The Ratio IC50 in experiment [3] was 15.
As for `Oc1cncc(-c2ccc3ccc(O)cc3c2Cl)c1`, the IC50 in experiment [1] is above 2000 nM; in [2] it was 5050 nM; in experiment [4], 2820 nM; in experiment [5], 27 nM; in [6], 16 nM. In addition, the Ratio IC50 in [3] turned out to be 104.
For `COc1ccc2ccc(-c3cncnc3)c(Cl)c2c1`, the IC50 in experiment [1] was above 2000 nM; in experiment [2], above 10000 nM; in experiment [4], 12300 nM; in experiment [5], 72 nM; in experiment [6], 632 nM. The Ratio IC50 in experiment [3] came to 170.
